From ChEMBL document CHEMBL4390651, “Indole based antimalarial compounds targeting the melatonin pathway: Their design, synthesis and biological evaluation” (Eur J Med Chem, 2019)
The source made the active and inactive calls. No cut-off for these calls is given here.

How the values were obtained:
Plasmodium falciparum [1] = experiment: Antimalarial activity against trophozoite stage of Plasmodium falciparum 3D7 infected in human erythrocytes assessed as parasite survival level at 10 uM incubated for 48 hrs by Giemsa staining-based microscopic analysis (reference value: 43.65 +/- 5.16%); assay type: functional; details: 3D7, 48 h
Plasmodium falciparum [2] = experiment: Antimalarial activity against synchronized ring stage of Plasmodium falciparum 3D7 infected in human erythrocytes assessed as inhibition of parasite growth incubated for 48 hrs by Giemsa staining-based microscopic analysis; assay type: functional, organism-based; details: 3D7, 48 h
Outline: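 Sorbitol-synchronized ring-stage 3D7 in human O+ erythrocytes was exposed to four concentrations (1, 5, 10 and 20) for 48 h. Parasitemia was counted on Giemsa smears and IC50 taken from the dose-response curve. Mean ± SD of three independent experiments.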

Plasmodium falciparum [3] = experiment: Antimalarial activity against schizont stage of Plasmodium falciparum 3D7 infected in human erythrocytes assessed as parasite survival level at 10 uM incubated for 48 hrs by Giemsa staining-based microscopic analysis (reference value: 5 +/- 7.07%); assay type: functional; details: 3D7, 48 h
Plasmodium falciparum [4] = experiment: Antimalarial activity against schizont stage of Plasmodium falciparum 3D7 infected in human erythrocytes assessed as parasite survival level at 10 uM measured immediately at 0 hrs by Giemsa staining-based microscopic analysis (reference value: 0%); assay type: functional; details: 3D7, 0 h
[5] = Stability of the compound in 0.01 N HCL at pH 2.0 assessed as compound remaining at 1 mg/ml incubated for 0 to 24 hrs by HPLC analysis relative to control; assay type: physicochemical; details: for remaining at 1 mg/ml: 0.01 N HCl, read-out: Stability; for Stability: buffer
Outline: (§1)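 Compound stock in acetonitrile was added to 1.0 mL of fresh 0.01 N HCl (pH 2.0) or phosphate buffer (pH 7.4), held at 37 °C, and the amount remaining was measured by HPLC at intervals from 0 to 24 h.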

Plasmodium falciparum [6] = experiment: Antimalarial activity against trophozoite stage of Plasmodium falciparum 3D7 infected in human erythrocytes assessed as parasite survival level at 10 uM measured immediately at 0 hrs by Giemsa staining-based microscopic analysis (reference value: 3.55 +/- 5.02%); assay type: functional; details: 3D7, 0 h
Plasmodium falciparum [7] = experiment: Antimalarial activity against ring stage of Plasmodium falciparum 3D7 infected in human erythrocytes assessed as parasite survival level at 10 uM measured immediately at 0 hrs by Giemsa staining-based microscopic analysis (reference value: 96.4 +/- 5.09%); assay type: functional; details: 3D7, 0 h
Plasmodium falciparum [8] = experiment: Antimalarial activity against synchronized ring stage of Plasmodium falciparum 3D7 infected in human erythrocytes assessed as inhibition of parasite growth at 10 uM incubated for 0 to 48 hrs by Giemsa staining-based microscopic analysis; assay type: functional
Outline: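 3D7 was sorbitol-synchronized to ring stage at 1% parasitemia, cultured in human O+ erythrocytes (5% hematocrit, RPMI 1640/albumax, 37 °C, low-O2 gas), and exposed for 48 h, with DMSO as control. Giemsa smears at 0, 12, 24, 36 and 48 h gave parasitemia and stage morphology. Mean ± SD of three independent experiments.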

Plasmodium falciparum [9] = experiment: Antimalarial activity against ring stage of Plasmodium falciparum 3D7 infected in human erythrocytes assessed as parasite survival level at 10 uM incubated for 48 hrs by Giemsa staining-based microscopic analysis (reference value: 51.3 +/- 1.83%); assay type: functional; details: 3D7, 48 h
[10] = Stability of the compound in phosphate buffer at pH 7.4 assessed as compound remaining at 1 mg/ml incubated for 0 to 24 hrs by HPLC analysis relative to control; assay type: physicochemical; details: for remaining at 1 mg/ml: phosphate buffer, read-out: Stability; for Stability: buffer; outline: as §1
Plasmodium falciparum [11] = experiment: Antimalarial activity against chloroquine resistant Plasmodium falciparum RKL9 infected in human erythrocytes assessed as reduction in parasitemia incubated for 0 to 48 hrs by Giemsa staining-based microscopic analysis; assay type: functional, organism-based
Outline: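 Sorbitol-synchronized ring-stage culture at 1% parasitemia, 5% hematocrit in human O+ erythrocytes (RPMI 1640, 0.5% albumax, hypoxanthine, gentamicin; 37 °C, 5% CO2/5% O2/90% N2). Compounds at […] for 48 h. Parasitemia counted on Giemsa-stained smears at 0 and 48 h. DMSO control. Mean of three independent experiments ±SD.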

Plasmodium falciparum [12] = experiment: Antimalarial activity against Plasmodium falciparum 3D7 infected in human erythrocytes assessed as reduction in [3H]hypoxanthine incorporation pretreated for 24 hrs followed by [3H]hypoxanthine addition and measured after 48 hrs by scintillation counting method
Plasmodium falciparum [13] = experiment: (§2) Antimalarial activity against schizont stage of Plasmodium falciparum infected in human erythrocytes assessed as protection against melatonin-induced parasite synchronization by measuring parasitemia 5 uM incubated for 48 hrs by Giemsa staining-based microscopic analysis (reference value: 0%); assay type: functional
Plasmodium falciparum [14] = experiment: (§3) Antimalarial activity against schizont stage of Plasmodium falciparum infected in human erythrocytes assessed as protection against melatonin-induced parasite synchronization by measuring parasitemia 1 uM incubated for 48 hrs by Giemsa staining-based microscopic analysis (reference value: 0%); assay type: functional
Plasmodium falciparum [15] = experiment: as §2, with “troph” for “schizont”, “88.20 +/- 9.19%)” for “0%)”; assay type: functional
Plasmodium falciparum [16] = experiment: as §3, with “troph” for “schizont”, “measured immediately” for “incubated for 48 hrs”, “52.50 +/- 0.70%)” for “0%)”; assay type: functional
[17] = target: Melatonin receptor type 1A (Homo sapiens) (UniProt P48039); experiment: Inhibition of human MTNR1 receptor at 5 uM using TMB as substrate preincubated for 1 hr followed by substrate addition by ELISA relative to control
Outline: (§4)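 ELISA kit format: compounds incubated 1 h with MTNR1 receptor (5 ng/mL), melatonin as control. TMB substrate, stop solution, OD read at 450 nm; expressed as % inhibition.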

Plasmodium falciparum [18] = experiment: as §3, with “mixed” for “schizont”, “parasitemia at” for “parasitemia”, “measured immediately at 0” for “incubated for 48”, “1.05 +/- 0.07%)” for “0%)”; assay type: functional
Plasmodium falciparum [19] = experiment: as §2, with “ring” for “schizont”, “measured immediately” for “incubated for 48 hrs”, “23.90 +/- 0.84%)” for “0%)”; assay type: functional
Plasmodium falciparum [20] = experiment: as §3, with “ring” for “schizont”, “measured immediately” for “incubated for 48 hrs”, “23.90 +/- 0.84%)” for “0%)”; assay type: functional
Plasmodium falciparum [21] = experiment: as §2, with “mixed” for “schizont”, “parasitemia at” for “parasitemia”, “measured immediately at 0” for “incubated for 48”, “1.05 +/- 0.07%)” for “0%)”; assay type: functional
[22] = target: Melatonin receptor type 1A (Homo sapiens) (UniProt P48039); experiment: Inhibition of human MTNR1 receptor at 500 nM using TMB as substrate preincubated for 1 hr followed by substrate addition by ELISA relative to control; outline: as §4
Plasmodium falciparum [23] = experiment: as §3, with “troph” for “schizont”, “88.20 +/- 9.19%)” for “0%)”; assay type: functional
Plasmodium falciparum [24] = experiment: as §3, with “ring” for “schizont”, “11.80 +/- 9.19%)” for “0%)”; assay type: functional
Plasmodium falciparum [25] = experiment: as §2, with “ring” for “schizont”, “11.80 +/- 9.19%)” for “0%)”; assay type: functional
Plasmodium falciparum [26] = experiment: as §3, with “mixed” for “schizont”, “parasitemia at” for “parasitemia”, “4.76 +/- 0.61%)” for “0%)”; assay type: functional
Plasmodium falciparum [27] = experiment: as §2, with “measured immediately” for “incubated for 48 hrs”, “23.25 +/- 0.35%)” for “0%)”; assay type: functional
Plasmodium falciparum [28] = experiment: as §3, with “measured immediately” for “incubated for 48 hrs”, “23.25 +/- 0.35%)” for “0%)”; assay type: functional
Plasmodium falciparum [29] = experiment: as §2, with “mixed” for “schizont”, “parasitemia at” for “parasitemia”, “4.76 +/- 0.61%)” for “0%)”; assay type: functional
Plasmodium falciparum [30] = experiment: as §2, with “troph” for “schizont”, “measured immediately” for “incubated for 48 hrs”, “52.50 +/- 0.70%)” for “0%)”; assay type: functional
Plasmodium falciparum [31] = experiment: Antimalarial activity against Plasmodium falciparum 3D7 ring stage synchronized forms infected in human erythrocytes assessed as inhibition of parasite proliferation at 5 uM incubated for 48 hrs by Giemsa-staining method; assay type: functional; details: 3D7, 48 h
Outline: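 P. falciparum 3D7 grown in human O+ erythrocytes at 5% hematocrit in RPMI 1640 with NaHCO3, albumax, gentamicin and hypoxanthine, at 37 °C under 90% N2/5% CO2/5% O2. Single-concentration screen read as % inhibition of parasite proliferation. Mean of three experiments, each in triplicate.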

[32] = target: Melatonin receptor type 1A (Homo sapiens) (UniProt P48039); experiment: Inhibition of human MTNR1 receptor at 1 uM using TMB as substrate preincubated for 1 hr followed by substrate addition by ELISA relative to control; outline: as §4
[33] = target: Melatonin receptor type 1A (Homo sapiens) (UniProt P48039); experiment: Inhibition of human MTNR1 receptor at 500 nM to 5 uM using TMB as substrate preincubated for 1 hr followed by substrate addition by ELISA relative to control; outline: as §4

Melatonin receptor type 1A (Homo sapiens), sequence (P48039 whole entry): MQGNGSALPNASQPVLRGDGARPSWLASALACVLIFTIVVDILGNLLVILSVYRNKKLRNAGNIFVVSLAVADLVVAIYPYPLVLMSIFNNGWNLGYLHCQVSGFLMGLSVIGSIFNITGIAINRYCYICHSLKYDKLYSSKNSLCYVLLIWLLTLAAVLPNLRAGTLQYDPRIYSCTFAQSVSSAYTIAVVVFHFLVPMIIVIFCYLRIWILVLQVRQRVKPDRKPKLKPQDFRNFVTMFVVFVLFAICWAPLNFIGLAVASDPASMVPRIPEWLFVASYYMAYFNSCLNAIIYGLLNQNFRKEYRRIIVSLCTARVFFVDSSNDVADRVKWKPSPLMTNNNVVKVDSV

SMILES | survival at 10 µM (Plasmodium falciparum [1]) | IC50 (Plasmodium falciparum [2]) | survival at 10 µM (Plasmodium falciparum [3]) | survival at 10 µM (Plasmodium falciparum [4]) | survival at 10 µM (Plasmodium falciparum [6]) | survival at 10 µM (Plasmodium falciparum [7]) | growth inhibition (GI) (Plasmodium falciparum [8]) | survival at 10 µM (Plasmodium falciparum [9]) | inhibition (Plasmodium falciparum [11]) | inhibition at 5 µM (Plasmodium falciparum [31]) | also measured
C/N=C(\c1[nH]c2ccccc2c1CCNC(=O)OC)c1c(F)cccc1F | 27.5% | 730 nM | 11.2% | 2.82% | 3% | 93% | Active | 61.2% | Dose dependent effect |  | remaining at 1 mg/ml [5]: 90%; remaining at 1 mg/ml [10]: 95%
C/N=C(/c1ccccc1)c1[nH]c2ccccc2c1CCNC(=O)OC | 77.5% | 890 nM | 5% | 0% | 4.15% | 95.8% | Active | 17.5% | Dose dependent effect |  | Stability [5]: Unstable; Stability [10]: Unstable
CC(C)=C[C@H]1C[C@](C)(/C=C/c2[nH]c3ccccc3c2CCN(C)C)n2c1c(CCN(C)C)c1ccccc12 |  |  |  |  |  |  |  |  |  |  | IC50 (Plasmodium falciparum [12]): 150 to 1420 nM
C/N=C(/c1cc(C(F)(F)F)cc(C(F)(F)F)c1)c1[nH]c2ccc(OC)cc2c1CCNC(=O)OC | 95% | 740 nM | 0% | 0% | 5% | 95% | Active | 4.95% | Dose dependent effect |  | Activity (Plasmodium falciparum [13]): 1.85%; Activity (Plasmodium falciparum [14]): 2.9%; Activity (Plasmodium falciparum [15]): 70.9%; Activity (Plasmodium falciparum [16]): 53.8%; inhibition [17]: 85%; Activity (Plasmodium falciparum [18]): 1.15%; Activity (Plasmodium falciparum [19]): 24.1%; Activity (Plasmodium falciparum [20]): 24.2%; Activity (Plasmodium falciparum [21]): 1.1%; inhibition [22]: 75%; Activity (Plasmodium falciparum [23]): 79.1%; Stability [5]: Unstable; Activity (Plasmodium falciparum [24]): 18%; Activity (Plasmodium falciparum [25]): 27.25%; Activity (Plasmodium falciparum [26]): 2.8%; Activity (Plasmodium falciparum [27]): 21.85%; Activity (Plasmodium falciparum [28]): 22.95%; Activity (Plasmodium falciparum [29]): 1.65%; Activity (Plasmodium falciparum [30]): 53.25%; remaining at 1 mg/ml [10]: 60%
COC(=O)NCCc1c(C(=O)c2ccc(Cl)cc2)[nH]c2ccccc12 |  |  |  |  |  |  |  |  |  | 9% | 
CC(C)=C[C@H]1C[C@@](C)(/C=C/c2[nH]c3ccccc3c2CCN(C)C)n2c1c(CCN(C)C)c1ccccc12 |  |  |  |  |  |  |  |  |  |  | IC50 (Plasmodium falciparum [12]): 150 to 1420 nM
CC/N=C(/c1cc(C(F)(F)F)cc(C(F)(F)F)c1)c1[nH]c2ccc(OC)cc2c1CCNC(=O)OC | 17.5% | 2730 nM | 14% | 0.5% | 7% | 92.5% | Active | 68.5% | Dose dependent effect |  | inhibition [17]: 70%; inhibition [22]: 60%; inhibition [32]: 80%; Stability [5]: Unstable; remaining at 1 mg/ml [10]: 60%
CC/N=C(/c1ccc(C)cc1)c1[nH]c2ccccc2c1CCNC(=O)OC | 97.5% | 4280 nM | 2.5% | 0% | 7% | 93% | Active | 0% | Dose dependent effect |  | inhibition [33]: inactive; remaining at 1 mg/ml [5]: 20%; Stability [10]: Unstable
CNCCc1c(/C=C/[C@@]2(C)C[C@H](C=C(C)C)c3c(CCNC)c4ccccc4n32)[nH]c2ccccc12 |  |  |  |  |  |  |  |  |  |  | IC50 (Plasmodium falciparum [12]): 150 to 1420 nM
C/N=C(/c1ccc(OC)cc1F)c1[nH]c2ccccc2c1CCNC(=O)OC |  |  |  |  |  |  |  |  |  | 47% | 
CC(=O)NCCc1c(Cc2ccccc2)[nH]c2ccccc12 [LUZINDOLE] | 38.4% |  | 0% | 0.5% | 8% | 91.5% | Active | 61.6% |  | 48% | Activity (Plasmodium falciparum [13]): 0.88%; Activity (Plasmodium falciparum [14]): 0%; Activity (Plasmodium falciparum [15]): 77.15%; Activity (Plasmodium falciparum [16]): 50.5%; Activity (Plasmodium falciparum [18]): 1.1%; Activity (Plasmodium falciparum [19]): 23.75%; Activity (Plasmodium falciparum [20]): 23%; Activity (Plasmodium falciparum [21]): 1.03%; Activity (Plasmodium falciparum [23]): 80.9%; Activity (Plasmodium falciparum [24]): 19.1%; Activity (Plasmodium falciparum [25]): 21.97%; Activity (Plasmodium falciparum [26]): 2.88%; Activity (Plasmodium falciparum [27]): 24%; Activity (Plasmodium falciparum [28]): 25.8%; Activity (Plasmodium falciparum [29]): 2.56%; Activity (Plasmodium falciparum [30]): 51.9%
C/N=C(\c1cc(Br)cs1)c1[nH]c2ccccc2c1CCNC(=O)OC |  |  |  |  |  |  |  |  |  |  | inhibition at 10 µM (Plasmodium falciparum [8]): 15%
C/N=C(/c1ccc(Cl)cc1)c1[nH]c2ccccc2c1CCNC(=O)OC |  |  |  |  |  |  |  |  |  | 32% | 
